For two molecules, Kd results are on record in BindingDB's records for doi:10.1128/AAC.00971-08 (Cnrs-Cpbs/Umr 5236, 2009).

For this assay, the target named is Albumin (Homo sapiens, UniProt P02768). The assay can be described thus: Binding affinity to first site on human serum albumin by SPR. The method, boiled down:
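SPR on a BIACORE 3000 at 25°C. HSA was amine-coupled to a CM5 chip at 40 µg/ml in 10 mM acetate, pH 5.2. Drug was injected from 400 µM to 0.1 µM in twofold dilutions in PBS with 5% DMSO at 50 µl/min, with 30 s association and 30 s dissociation. Responses were reference-subtracted, read 10 s into the injection and DMSO-corrected. Dose-response curves gave KD or fraction of sites occupied.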
For orientation: Surface plasmon resonance follows binding to a sensor surface in real time, without labels.

Molecules are shown by their SMILES.

Chain of Albumin (P02768 whole entry): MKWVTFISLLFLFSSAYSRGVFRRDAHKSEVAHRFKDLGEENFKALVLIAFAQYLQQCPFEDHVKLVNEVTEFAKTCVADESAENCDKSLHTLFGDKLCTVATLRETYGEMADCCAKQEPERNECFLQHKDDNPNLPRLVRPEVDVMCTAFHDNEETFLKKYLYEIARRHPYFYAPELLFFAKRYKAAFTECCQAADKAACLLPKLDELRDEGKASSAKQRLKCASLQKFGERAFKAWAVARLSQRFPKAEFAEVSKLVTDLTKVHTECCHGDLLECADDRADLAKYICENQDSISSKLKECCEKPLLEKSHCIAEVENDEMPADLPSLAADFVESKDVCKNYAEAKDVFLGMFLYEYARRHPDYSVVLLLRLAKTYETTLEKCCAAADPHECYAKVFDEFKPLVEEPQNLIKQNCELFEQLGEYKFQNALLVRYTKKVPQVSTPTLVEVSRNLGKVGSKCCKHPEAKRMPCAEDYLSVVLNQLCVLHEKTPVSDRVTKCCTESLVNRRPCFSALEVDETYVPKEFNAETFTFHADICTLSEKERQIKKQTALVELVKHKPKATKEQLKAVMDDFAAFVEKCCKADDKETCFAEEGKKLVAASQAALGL

Turning to `CN(C)c1ccc(O)c2c1C[C@H]1C[C@H]3[C@H](N(C)C)C(=O)C(C(N)=O)C(=O)[C@@]3(O)C(=O)C1C2=O` (some centres not stated) [Klinomycin], the Kd (commonly the equilibrium constant for the complex coming apart) came to 12 µM.
Molecule `COc1ccc(OC)c(/C=C2\SC(=S)N(C(C(=O)O)c3ccccc3)C2=O)c1` (configuration not stated) [2-[(5Z)-5-[(2,5-dimethoxyphenyl)methylidene]-4-oxo-2-sulfanylidene-3-thiazolidinyl]-2-phenylacetic acid] yielded a dissociation constant Kd of 12 µM.
